Reference: the EternaBench riboswitch data

Test system: MS2 coat protein
Assay: apparent Kd, MS2 coat protein; higher = weaker binding; RNA-MaP array; FMN 200 µM where present
Procedure, shortened: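 The titrant was SNAP-549-labelled MS2 coat protein, run from 0.7 or 1.5 nM in doubling steps to 3 µM. It was applied to designs transcribed by stalled E. coli RNA polymerase on Illumina sequencing-chip clusters, without ligand first and then with constant ligand, in 100 mM Tris-HCl pH 7.5, 80 mM KCl, 4 mM MgCl2, BSA, DTT, yeast tRNA and Tween-20. The apparent Kd is the median of filtered per-cluster binding-curve fits, with green signal normalised to red-channel RNA signal and control-cluster median Fmax.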

[1] = designed as: OFF switch for flavin mononucleotide, no ligand
[2] = ligand present: flavin mononucleotide, designed as: OFF switch for flavin mononucleotide
[3] = designed as: ON switch for flavin mononucleotide, no ligand
[4] = ligand present: flavin mononucleotide, designed as: ON switch for flavin mononucleotide

Sequence | apparent Kd [1] [nM] | apparent Kd [2] [nM] | apparent Kd [3] [nM] | apparent Kd [4] [nM]
GUCAGCUCGUGAGGAUAUACUACACUGCUUCGGCAGUGUAUUAAGAUCACAUGAGGAUCACCCAUGUAGAAGGCACGAGCUGAU | 5.95 | 17 |  | 
UAGGUUUGUAGUUACAUCCCUACACAGGAUAUAGGUAGUUACAUGAGGAUCACCCAUGUUCGAACUUAGAAGGGUGGAUCGUUG |  |  | 48 | 10.3
GUUCAGUCAGGAUAUUUGUAACGCUCGGUAUCGAGUGGUAAGAAGAAGGGACAUGAGGAUCACCCAUGUCAGUA | 20.1 | 17.6 |  | 
GUUGUAUGAGGAUAUACAUGAGGAUCACCCAUGUGUGUUGUGAACGAUGUACGUUUAUGUAGAAGGCGUGCGGC | 17.8 | 21.5 |  | 
UGUAACCGAGGAUAUACAUGAGGAUCACCCAUGUAAUGUAGUAUAGUGUGUGUGAGGUGUAGAAGGUGGGAUGU | 93.4 | 97.2 |  | 
UGCAUGCUAGGAUAUACGGGACAUUAGGGUUCGUUGUGUGGACAUGAGGAUCACCCAUGUAGAAGGAGCGUGCU | 85.6 | 243 |  | 
UAAUAAUAGCAAGGAUAUGAUUAUUAUAAUAUAUCAGAAGGUGCACAUGAGGAUCACCCAUGUUUUAUAAUUUGUAAUUUAAAU | 54.4 | 37.9 |  | 
GCAGCGUAUGUAGGAUAUCGGUCAGUCUCUGAUCGAGAAGGACAUGAGGAUCACCCAUGUAAAUUACCGACUUUGUCGGGCUGC | 7.14 | 9.62 |  | 
UCCUCUUUGAAGAAGGCGUGGUUAUGCAAGCCGCGAGGAUAUUCACAUGAGGAUCACCCAUGUGGAUUUCAGUCCGCUCAAAAC | 11.9 | 61.8 |  | 
GUUUGUUAUUAGAAGGUGCCAGCGAGAGCUGCAACAUGAGGAUCACCCAUGUGUCGGUGACGACGCAAGGAUAUGGUGGUGGAU |  |  | 402 | 193
GUCAGCUCGUGAGGAUAUACAACACGGCUUCGGCAGUGUAUUAAGAUCACAUGAGGAUCACCCAUGUAGAAGGCACGAGCUGAU | 13.9 | 200 |  | 
CGCUCAAUAUAUAAGGAAAGAAUCAGAAGGCGUUACAUGAGGAUCACCCAUGUUUUGUAUAGUAACGAGGAUAUGAUAUGAGCG | 17.9 | 15.3 |  | 
AUAUCCGAAGCAGGAUAUCGGCAAGGUGUCGAGGUAGAGCGUACUCACAUGAGGAUCACCCAUGUCGAGAAGGGCUACAGGAUG | 16.8 | 72.4 |  | 
GGAUCCAUCACAGGAUAUGCUGGACUUUGUCCAGCAGAAGGGUGAAACAUGAGGAUCACCCAUGUAUGGAUCCAUAUAUUUAAU |  |  | 327 | 393
GUAGCUAUCGGAGGAUAUUCAUACCGGAAACGGACAUGAGGAUCACCCAUGUGCCGAAAGGCUUGGGAGAAGGCCGAUAGCUAC |  |  | 297 | 18.5
AUGCCCUGAGGAUAUCUCAUCCCGCACAUGAGGAUCACCCAUGUUCUCCUCCGGGCUCCGAGAGAAGGCAGGCCCA | 55.6 | 87.2 |  | 
AACUGUCUAAAGGAUAUGCUGGAUUAAUAUCUGGCAGAAGGUUGGACAUGAGGAUCACCCAUGUAAAUACUACC | 21.6 | 70.1 |  | 
CAGAUUUGCUAGAAGGGUGACAUGAGGAUCACCCAUGUGCGGGCAGUCCUAUCUUCAUGCCCGCCACAGGAUAUAGCAAUUCUC |  |  | 24.1 | 49
UCUAAUUAAAAUGAUUCAUCAACACAGGAUAUACCCGCAACAUGAGGAUCACCCAUGUAGGCCCGGUAGAAGGGUGCUUGGGAG |  |  | 20.5 | 6.9
AGAUGGCGAGGAUAUACAUGAGGAUCACCCAUGUGAAGAUAAAGAGUGAGGAAGAAAAGUAGAAGGCGCUGUCA | 123 | 506 |  | 
GUCAGCUCGUGAGGAUAUACAUGUGCUGGAAACAGCACUAUUGAGUUCACAUGAGGAUCACCCAUGUAGAAGGCACGAGCUGAU | 15.8 | 28 |  | 

Sequence | apparent Kd [1] [nM] | apparent Kd [2] [nM] | apparent Kd [3] [nM] | apparent Kd [4] [nM]
AAUUAGUGUGUGAGGAUAUUGGUGGAAUGACAUAUUAAGAAGGCACAUGAGGAUCACCCAUGUGGGAUGUCACG | 10.9 | 13.6 |  | 
GGAUGACAAAGUCAUCCUAUUCGAACAUGAGGAUCACCCAUGUAGGAUAUGCUACAGAAACUGUAGCAGAAGGACAUGUGCUUU | 34.1 | 151 |  | 
ACAUGAGACUAAGGAUAUGAUGUACCUAUAUGUGACAUGAGGAUCACCCAUGUGGUAAGUAUGACUCAGAAGGUAGAGAUAUGU |  |  | 222 | 77.3
AUCAGCUCGUCAGGAUAUGCGUCACUGCUUCGGCAGUGUGGUAAGAUCACAUGAGGAUCACCCAUGUAGAAGGGACGAGCUGAU | 9.91 | 75.2 |  | 
GUCAGCUCGUAAGGAUAUACAACACUGCUUCGGCAGUGUAUUAAGAUCACAUGAGGAUCACCCAUGUAGAAGGCACGAGCUGAU | 7.06 | 18.9 |  | 
GACGGUGAUGUAGGAUAUACGCUGGAAUACAGCGUAGAAGGACAUGAGGAUCACCCAUGUAAAGUGUCUCCAAAUAACACCGUC | 31.5 | 90.8 |  | 
GUGCACAUUCGAGGAUAUCGGAGAGGAAUCCUUCGAGAAGGCGAUUCAUGCUGUGUUAUUCUGGACAUGAGGAUCACCCAUGUG |  |  | 192 | 97.8
UCCACUGCUGAGAAGGGAUACGUGUGGUUCGCAUCAGGAUAUCGAUACAGUGCAGCAUGAGGACAUGAGGAUCACCCAUGUAUU |  |  | 24.6 | 13.4
UUAAAUCAUGUAGGAUAUGCAUGGCGAAGCUACGCAGAAGGACAUGAGGAUCACCCAUGUUAUAGCUACAGAGUUCUGUGGCAA | 102 | 233 |  | 
CUCAUGUGAGGAUAUAGUGCGUCUUCUAUUAUUAUUGAGUACUAGAAGGCACAUGAGGAUCACCCAUGUAGCAC | 53.4 | 54.3 |  | 
UGCGAUGCAGUUGGCCCUGGGCGAGAGGAUAUGGGCAGCGGGACAUGAGGAUCACCCAUGUUCUCUCAGAAGGCUCGAGCAGGC |  |  | 256 | 91.6
CUCUCACAUGAGGAUCACCCAUGUCCACCUCCGUGAGGAUAUAGAUAAUAAAUACAUUUACUAGAAGGCGCAUCCC |  |  | 285 | 298
AUGCCAGAAGGAUAUACAUGAGGAUCACCCAUGUCAUGUUUGAUUCGCCCGCAGGGCUGUAGAAGGUCUGGCAU | 65.2 | 543 |  | 
AGUACUCCAGAAGGAUAUGCAUCGGUGGAUGUCCUUAGGCGGACGGUCACAUGAGGAUCACCCAUGUAGAAGGUCUGGGAGCCG | 39.8 | 238 |  | 
GCGUACAUAUCAGGAUAUCAUUGUAUUGUUUAACUCAGUGUAUACAUGAGGAUCACCCAUGUUCUUGAGAAGGGAUUACUACGC | 14.1 | 15.4 |  | 
GUAGAGUAAGGAUAUGUUGAAUAGGAUAGAAUGGUUAGAAAGCAGAAGGUACAUGAGGAUCACCCAUGUAAUGU | 22.6 | 21 |  | 
GGUACUCAAAGAGUACCAAUUCGAACAUGAGGAUCACCCAUGUAGGAUAUGCUACUCAAAGAGUAGCAGAAGGACAUGUGCCUA | 15.6 | 73.6 |  | 
UUGGACGUCGUAGGAUAUGUAGGAUAUUCCUACAUGAGGAUCACCCAUGUUGACAUGGAAGAAGGGCAGAAGGACGAUGUCCAU |  |  | 548 | 8.38
UGUACUAUAAGGUUAAUUGUAUAUUGAGAAGGCAUUCACAUGAGGAUCACCCAUGUAACAUGGGAUGAGGAUAUCAUUUUGUAC |  |  | 232 | 32.6
AGUGUCAUCGAGAAGGCCUCAUGAACAUGAGGAUCACCCAUGUAAUAUGGGAGGAUAUCGAUGAUACAGCUACGUUUCGUAGCA |  |  | 51.4 | 33.9
